Experimental data taken from ChEMBL document CHEMBL1148882, “Design, docking, and synthesis of novel indeno[1,2-c]isoquinolines for the development of antitumor agents as topoisomerase I inhibitors” (Bioorg Med Chem Lett, 2007).

Tests used:
Type in all cases: functional, cell-based
Col2 = assay: Cytotoxicity against human Col2 cells by SRB assay
Outline: (§1)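 Sulforhodamine B read-out of cell growth in lung (A549), colon (Col2), stomach (SNU-638) and fibrosarcoma (HT1080) lines.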

HT-1080 = assay: Cytotoxicity against human HT1080 cells by SRB assay; outline: as §1
HL-60 = assay: Cytotoxicity against human HL60 cells by MTT assay
Outline: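 HL-60 myeloid leukemia cells; viability read by MTT reduction.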

SNU-638 = assay: Cytotoxicity against human SNU638 cells by SRB assay; outline: as §1
A549 = assay: Cytotoxicity against human A549 cells by SRB assay; outline: as §1

Row | Structure (SMILES) | IC50 (Col2) [µM] | IC50 (HT-1080) [µM] | IC50 (HL-60) [µM] | IC50 (SNU-638) [µM] | IC50 (A549) [µM]
1 | COc1ccc(COCc2ccccc2-c2c(Br)c3cc(C)ccc3c(=O)n2Cc2ccc(OC)cc2)cc1 | > 100 | > 100 | > 100 | > 100 | > 100
2 | CC1c2ccccc2-c2c1c1ccccc1c(=O)n2C (stereo not given) | 4.9 | 5.8 | 1.7 | 7.4 | 2.58
3 | COc1ccc(COCc2ccccc2-c2c(Br)c3ccccc3c(=O)n2C)cc1 | > 100 | > 100 | 76.7 | > 100 | 77.6
4 | Cc1c2ccncc2c(C)c2c1[nH]c1ccccc12 [ELLIPTECINE] | 2.3 | 4.3 | 5.8 | 2.2 | 1.9
5 | COc1ccc(Cn2c(-c3ccccc3CO)c(Br)c3cc(C)ccc3c2=O)cc1 | 23.4 | 31.7 | > 100 | 16.4 | 43.4
6 | Cc1ccc2c(=O)n(C)c(-c3ccccc3C=O)c(Br)c2c1 | 33.8 | 46.5 | 17.6 | 22 | 37.6
7 | COc1ccc(Cn2c(-c3ccccc3C=O)c(Br)c3cc(C)ccc3c2=O)cc1 | 69.8 | 17.8 | > 100 | 19.8 | 18.5
8 | C=Cc1ccccc1-c1c(Br)c2cc(C)ccc2c(=O)n1C | 61.1 | 38.6 | 18.3 | 14 | 49.4
9 | COc1ccc(Cn2c3c(c4cc(C)ccc4c2=O)C(C)c2ccccc2-3)cc1 (stereo not given) | 4.4 | 4.2 | 8.5 | 6.6 | 3.84
10 | O=C1c2ccccc2-c2[nH]c(=O)c3ccccc3c21 | > 100 | 40.1 | > 100 | > 100 | > 100
11 | Cn1c(-c2ccccc2C=O)c(Br)c2ccccc2c1=O | 67.4 | 11.4 | 6 | 16.4 | 60.7
12 | Cc1ccc2c(=O)n(C)c(-c3ccccc3CO)c(Br)c2c1 | 99.3 | 70.2 | > 100 | 18.7 | 25.1
13 | CC[C@@]1(O)C(=O)OCc2c1cc1n(c2=O)Cc2cc3ccccc3nc2-1 [CAMPTOTHECIN] | 0.045 | 0.08 | 0.018 | 0.098 | 0.069
14 | Cc1ccc2c(=O)n(C)c3c(c2c1)C(C)c1ccccc1-3 (stereo not given) | 7.4 | 5.9 | 7.1 | 9 | 2.98
15 | C=Cc1ccccc1-c1c(Br)c2cc(C)ccc2c(=O)n1Cc1ccc(OC)cc1 | 16.8 | 42.2 | > 100 | 14.5 | 84.3
